Format in all cases: functional, cell-based
The test system of one assay is HL-60. The assay is described as follows: Cytostatic activity against human HL60 cells after 24 hrs by colorimetric microculture assay. As to conditions: HL-60, 24 h. The method, boiled down:
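MTT assay: HL-60 cells seeded at 10⁴ per well, grown 24 h in culture medium, then exposed at 37 °C for 24 h to varying doses of compounds dissolved in DMSO, with DMSO controls. Absorbance read at 595 nm. Viability taken as treated over control absorbance. IC50 derived from concentration-effect curves; means of three experiments with standard deviation.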

Another assay has as its system MCF7. The assay is described as follows: Cytostatic activity against human MCF7 cells after 96 hrs by colorimetric microculture assay. To be noted: MCF7, 96 h. The method, boiled down:
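MCF-7 cells at 10⁴ per well, preincubated 24 h, then treated at 37 °C for 96 h with varying doses dissolved in DMSO alongside DMSO controls. Read-out: MTT colorimetry at 595 nm, viability as a fraction of control absorbance. IC50 fitted from concentration-effect curves; three experiments, mean with standard deviation.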

A further assay has as its system HeLa. As to the kind of experiment: Cytostatic activity against human HeLa 229 cells after 48 hrs by colorimetric microculture assay. The method in brief: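 HeLa-229 cells plated at 4 × 10³ per well and cultured 24 h before treatment at 37 °C for 48 h with varying doses in DMSO, DMSO controls included. MTT colour measured at 595 nm. Percent viability relative to control; IC50 from concentration-effect curves. Mean of three experiments, SD given.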

Results on 13 compounds are retold here after ChEMBL document CHEMBL1629493, “Synthesis and cytostatic activity of purine nucleosides derivatives of allofuranose” (Eur J Med Chem, 2010).

A word on the IC50: it is the concentration needed to halve the response being measured.

For `OC[C@@H](O)[C@H]1O[C@@H](n2cnc3c(Cl)ncnc32)[C@H](O)[C@@H]1O`, the IC50 in the assay with HL-60, in the assay with MCF7 and in the assay on HeLa was over 100 µM each time.

In the case of `OC[C@@H](O)[C@H]1O[C@@H](n2cnc3c(Cl)nc(Cl)nc32)[C@H](O)[C@@H]1O`, the 50% inhibitory concentration (IC50) in the assay with HL-60 was over 100 µM; with MCF7, 54.2 µM; in the assay on HeLa, 47.1 µM.

For the compound `Nc1ncnc2c1ncn2[C@@H]1O[C@H]([C@H](O)CO)[C@@H](O)[C@H]1O`, the half-inhibitory concentration (IC50) in the assay with HL-60, in the assay with MCF7 and in the assay on HeLa was over 100 µM each time.

In the case of `Nc1nc(Cl)nc2c1ncn2[C@@H]1O[C@H]([C@H](O)CO)[C@@H](O)[C@H]1O`, the 50% inhibitory concentration (IC50) in the assay on HL-60, in the assay on MCF7 and in the assay with HeLa was over 100 µM each time.

With `CNc1ncnc2c1ncn2[C@@H]1O[C@H]([C@H](O)CO)[C@@H](O)[C@H]1O`, the IC50 with HL-60, in the assay with MCF7 and with HeLa was over 100 µM throughout.

For the compound `CNc1nc(Cl)nc2c1ncn2[C@@H]1O[C@H]([C@H](O)CO)[C@@H](O)[C@H]1O`, the IC50 in the assay with HL-60, in the assay on MCF7 and with HeLa was over 100 µM throughout.

Consider `OC[C@@H](O)[C@H]1O[C@@H](n2cnc3c(-c4ccccc4)ncnc32)[C@H](O)[C@@H]1O`, for which the IC50 with HL-60, with MCF7 and with HeLa was over 100 µM throughout.

For `CCOc1nc(Cl)nc2c1ncn2[C@@H]1O[C@H]([C@H](O)CO)[C@@H](O)[C@H]1O`, the IC50 in the assay with HL-60, with MCF7 and with HeLa was over 100 µM throughout.

As for `CC(=O)OC[C@@H](OC(C)=O)[C@H]1O[C@@H](n2cnc3c(Cl)ncnc32)[C@H](OC(C)=O)[C@@H]1OC(C)=O`, the figures for the IC50 in the assay on HL-60, with MCF7 and with HeLa were 79.3 µM, over 100 µM and over 100 µM, respectively.

`CC(=O)OC[C@@H](OC(C)=O)[C@H]1O[C@@H](n2cnc3c(-c4ccccc4)ncnc32)[C@H](OC(C)=O)[C@@H]1OC(C)=O`: the IC50 in the assay with HL-60, in the assay on MCF7 and with HeLa was over 100 µM in each case.

Regarding `CC(=O)OC[C@@H](OC(C)=O)[C@H]1O[C@@H](n2cnc3c(Cl)nc(Cl)nc32)[C@H](OC(C)=O)[C@@H]1OC(C)=O`, the IC50 was 16.1 µM in the assay with HL-60, 22.4 µM with MCF7 and 24.2 µM in the assay on HeLa.

Regarding `CC(=O)O[C@H]1[C@@H](OC(C)=O)[C@H](n2cnc3c(Cl)nc(Cl)nc32)O[C@@H]1[C@H](O)CO`, the 50% inhibitory concentration (IC50) was determined as 45 µM with HL-60, 36.3 µM with MCF7 and 36.3 µM in the assay on HeLa.

Turning to `CC(=O)OC[C@@H](OC(C)=O)[C@H]1O[C@@H](n2cnc3c(N)nc(Cl)nc32)[C@H](OC(C)=O)[C@@H]1OC(C)=O`, the IC50 in the assay on HL-60, in the assay on MCF7 and with HeLa was over 100 µM each time.
